Experimental findings from ChEMBL document CHEMBL4145531, “Synthesis of novel Chlorin e6-curcumin conjugates as photosensitizers for photodynamic therapy against pancreatic carcinoma” (Eur J Med Chem, 2018) are described below.

Experiment [1] deals with ASPC1. As to the kind of experiment: Phototoxicity in human AsPC1 cells assessed as induction of apoptosis by measuring late apoptotic cells at 60 nM preincubated for 3 hrs followed by 9 J/cm2 laser light irradiation and measured after 24 hrs by Annexin V-FITC/propidium iodide staining based flow cytometry (reference value: 0.41%). Type of experiment: functional. A general note: In flow cytometry, cells or beads pass a laser one at a time.

For experiment [2], the system named is ASPC1. Kind of experiment: Phototoxicity in human AsPC1 cells assessed as induction of apoptosis by measuring late apoptotic cells at 40 nM preincubated for 3 hrs followed by 9 J/cm2 laser light irradiation and measured after 24 hrs by Annexin V-FITC/propidium iodide staining based flow cytometry (reference value: 0.41%). Type of experiment: functional.
Experiment [3] has as its system ASPC1. Kind of experiment: Phototoxicity in human AsPC1 cells assessed as induction of apoptosis by measuring early apoptotic cells at 20 nM preincubated for 3 hrs followed by 9 J/cm2 laser light irradiation and measured after 24 hrs by Annexin V-FITC/propidium iodide staining based flow cytometry (reference value: 7.05%). In kind it is functional.
Experiment [4] concerns ASPC1. Kind of experiment: Phototoxicity in human AsPC1 cells assessed as induction of apoptosis by measuring live cells at 20 nM preincubated for 3 hrs followed by 9 J/cm2 laser light irradiation and measured after 24 hrs by Annexin V-FITC/propidium iodide staining based flow cytometry (reference value: 91.51%). In kind it is functional.
Experiment [5] has as its system ASPC1. Kind of experiment: Phototoxicity in human AsPC1 cells assessed as induction of apoptosis by measuring early apoptotic cells at 40 nM preincubated for 3 hrs followed by 9 J/cm2 laser light irradiation and measured after 24 hrs by Annexin V-FITC/propidium iodide staining based flow cytometry (reference value: 7.05%). In kind it is functional.
Experiment [6] concerns ASPC1. Kind of experiment: Phototoxicity in human AsPC1 cells assessed as induction of apoptosis by measuring upregulation of cleaved caspase-9 expression at 20 to 40 nM preincubated for 3 hrs followed by 9 J/cm2 laser light irradiation and measured after 24 hrs by Western blot analysis. Type of experiment: functional, cell-based. An outline of the steps:
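Cells in six-well plates were exposed to compound for 3h and irradiated at 660 nm (50 mW, 9 J/cm²), then incubated 24h. Lysis was on ice in modified RIPA buffer (pH 7.4) with protease inhibitors. After clearing at 10,000g for 10 min at 4 °C, proteins were separated by 10% SDS-PAGE, blotted and detected by ECL.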

In another experiment the test system is PANC-1. As to the kind of experiment: Potency index, ratio of chlorin e6 IC50 to compound IC50 for phototoxicity in human PANC1 cells. In kind it is functional.

The structures appear in SMILES notation. Calls of active or inactive are those of the source. No cut-off for these calls is given here.

With `C=Cc1c(C)c2cc3nc(c(CC(=O)OC)c4[nH]c(cc5nc(cc1[nH]2)C(C)=C5CC)c(C)c4C(=O)NCCOCCOCCNC(=O)CCCC(=O)Oc1ccc(/C=C/C(=O)CC(=O)/C=C/c2ccc(O)c(OC)c2)cc1OC)C(CCC(=O)OC)C3C` (configuration not stated), the Activity was 15.65% in the experiment on ASPC1 [1]; 10.77% in the experiment with ASPC1 [2]; 15.09% with ASPC1 [3]; 77.38% in the experiment on ASPC1 [4]; 16.27% in the experiment on ASPC1 [5]. In addition, in the experiment on ASPC1 [6], the result was Active. In addition, the “Ratio IC50” value in the experiment on PANC-1 was 247.
